In ChEMBL document CHEMBL4813982, “Novel pyrazolo[4,3-d]pyrimidine microtubule targeting agents (MTAs): Synthesis, structure-activity relationship, in vitro and in vivo evaluation as antitumor agents” (Bioorg Med Chem Lett, 2021):

Key:
Tubulin (Homo sapiens) [1] = molecular target: T1, Tubulin (Homo sapiens) (UniProt P68371+Q9H4B7+P0DPH7+P68366+Q13509+Q71U36+P04350+Q3ZCM7+P07437+P68363+Q9BQE3+Q6PEY2+Q13885+Q9BVA1+Q9BUF5); assay: Inhibition of [3H]colchicine binding to tubulin (unknown origin) at 5 uM relative to control; type: protein-complex assay
Tubulin = assay: Inhibition of tubulin assembly (unknown origin); type: protein-complex assay, Homo sapiens
OVCAR-8 = assay: Antiproliferative activity against human OVCAR-8 cells; type: functional, cell-based
NCI/ADR-RES = assay: Antiproliferative activity against human NCI/ADR-RES cells overexpressing Pgp; type: functional, cell-based
[2] = Resistance ratio of IC50 for antiproliferative activity against human NCI/ADR-RES cells expressing Pgp to IC50 for antiproliferative activity against human OVCAR-8 cells; type: functional
Summary of the method: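 Resistance ratio: IC50 in Pgp-overexpressing NCI/ADR-RES cells divided by IC50 in parental OVCAR-8 cells.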

Tubulin (Homo sapiens) [3] = molecular target: T1, Tubulin (Homo sapiens); assay: Inhibition of [3H]colchicine binding to tubulin (unknown origin) at 0.5 uM relative to control; type: protein-complex assay
MCF7 [4] = assay: Antiproliferative activity against human MCF7 cells; type: functional, cell-based
MCF7 [5] = assay: Antiproliferative activity against human MCF7 cells expressing TUBB3; type: functional, cell-based
[6] = Resistance ratio of EC50 for antiproliferative activity against human MCF7 cells expressing TUBB3 to EC50 for antiproliferative activity against human MCF7 cells; type: functional
Summary of the method: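 Resistance ratio: EC50 in MCF-7 cells overexpressing βIII-tubulin divided by EC50 in parental wild-type MCF-7 cells.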

MCF7 [7] = assay: Potency index, ratio of EC50 of paclitaxel to EC50 of compound for antiproliferative activity against human MCF7 cells; type: functional
MCF7 [8] = assay: Potency index, ratio of EC50 of paclitaxel to EC50 of compound for antiproliferative activity against human MCF7 cells expressing TUBB3; type: functional

CN(c1ccc(OC(F)(F)F)cc1)c1nc(Cl)nc2cnn(C)c12
inhibition (Tubulin (Homo sapiens) [1]): 64% | IC50 (Tubulin): 2900 nM | IC50 (OVCAR-8): 880 nM | IC50 (NCI/ADR-RES): 730 nM | Ratio IC50 [2]: 0.83

COc1ccc(Nc2nc(C)nc3cc[nH]c23)cc1
inhibition (Tubulin (Homo sapiens) [1]): 0%

CCOc1ccc(N(C)c2nc(Cl)nc3cnn(C)c23)cc1
inhibition (Tubulin (Homo sapiens) [1]): 99% | inhibition (Tubulin (Homo sapiens) [3]): 88% | IC50 (Tubulin): 420 nM | EC50 (MCF7 [4]): 7.7 nM | EC50 (MCF7 [5]): 9.7 nM | Ratio EC50 [6]: 1.3 | Ratio EC50 (MCF7 [7]): 25 | Ratio EC50 (MCF7 [8]): 220 | IC50 (OVCAR-8): 2 nM | IC50 (NCI/ADR-RES): 4 nM | Ratio IC50 [2]: 2

COc1ccc(N(C)c2nc(Cl)nc3cnn(C)c23)cc1F
inhibition (Tubulin (Homo sapiens) [1]): 97% | inhibition (Tubulin (Homo sapiens) [3]): 77% | IC50 (Tubulin): 740 nM | EC50 (MCF7 [4]): 1.7 nM | EC50 (MCF7 [5]): 2.6 nM | Ratio EC50 [6]: 1.6 | Ratio EC50 (MCF7 [7]): 100 | Ratio EC50 (MCF7 [8]): 600 | IC50 (OVCAR-8): 9 nM | IC50 (NCI/ADR-RES): 7 nM | Ratio IC50 [2]: 0.77
